Results as given in ChEMBL document CHEMBL4689842, “EUbOPEN Chemogenomics Library wave 1” (2021).

System: HEK-293T
Experiment: Multiplex assay against HEK293T;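 for Population Tubulin-Different-Phenotype (%): share of the cells with healthy nuclei that show this phenotype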
Format: toxicity, cell-based
Settings: human
In short: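 With compound added, live cells were imaged on a CQ1 microscope at 37°C and 5% CO2; staining with Hoechst33342, BioTracker Green Microtubule Cytoskeleton Dye, MitoTracker Red and Annexin V Alexa Fluor 680 had been done at seeding. The CellPathfinder machine-learning gating scheme split cells into Hoechst high-intensity objects or normal cells, normal cells into healthy, pyknosed or fragmented nuclei, and pyknosed cells into mitotic or apoptotic. The tubulin, mitochondrial-mass and membrane-permeability phenotypes are per cents of healthy-nucleus cells.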

[1] = 12 h, 1 µM, compound concentration 1 uM, replicate 1
[2] = 12 h, 1 µM, compound concentration 1 uM, replicate 2
[3] = 12 h, 10 µM, compound concentration 10 uM, replicate 1
[4] = 12 h, 10 µM, compound concentration 10 uM, replicate 2
[5] = 24 h, 1 µM, compound concentration 1 uM, replicate 1
[6] = 24 h, 1 µM, compound concentration 1 uM, replicate 2
[7] = 24 h, 10 µM, compound concentration 10 uM, replicate 1
[8] = 24 h, 10 µM, compound concentration 10 uM, replicate 2

## NC(=O)c1ccc2nc(-c3ccc(C4(N)CCC4)cc3)c(-c3ccccc3)n2n1 [BAY-1125976]
[1]
  Population Apoptotic (%): 22%
  Population Healthy Nuclei (%): 67%
  Population Hoechst High Intensity Objects (%): 16%
  Population Mitochondria Different-Phenotype (%): 12%
  Population Mitotic Cells (%): 77%
  Population Normal (%): 83%
  Population Pyknosed Nuclei (%): 17%
  Population Tubulin-Different-Phenotype (%): 26%
  Total Cell Count: 688
[2]
  Population Apoptotic (%): 10%
  Population Fragmented Nuclei (%): 4%
  Population Healthy Nuclei (%): 87%
  Population Hoechst High Intensity Objects (%): 4%
  Population Mitochondria Different-Phenotype (%): 17%
  Population Mitotic Cells (%): 89%
  Population Normal (%): 95%
  Population Tubulin-Different-Phenotype (%): 38%
  Total Cell Count: 1223
[3]
  Population Apoptotic (%): 19%
  Population Fragmented Nuclei (%): 17%
  Population Healthy Nuclei (%): 62%
  Population Hoechst High Intensity Objects (%): 15%
  Population Mitochondria Different-Phenotype (%): 5%
  Population Mitotic Cells (%): 80%
  Population Normal (%): 84%
  Population Pyknosed Nuclei (%): 19%
  Population Tubulin-Different-Phenotype (%): 5%
  Total Cell Count: 611
[4]
  Population Apoptotic (%): 12%
  Population Fragmented Nuclei (%): 7%
  Population Healthy Nuclei (%): 87%
  Population Hoechst High Intensity Objects (%): 2%
  Population Mitochondria Different-Phenotype (%): 8%
  Population Mitotic Cells (%): 87%
  Population Normal (%): 97%
  Population Pyknosed Nuclei (%): 4%
  Total Cell Count: 1764
[5]
  Population Apoptotic (%): 32%
  Population Hoechst High Intensity Objects (%): 15%
  Population Mitochondria Different-Phenotype (%): 9%
  Population Mitotic Cells (%): 67%
  Population Normal (%): 84%
  Population Pyknosed Nuclei (%): 10%
  Population Tubulin-Different-Phenotype (%): 44%
  Total Cell Count: 691
[6]
  Population Apoptotic (%): 10%
  Population Fragmented Nuclei (%): 19%
  Population Healthy Nuclei (%): 76%
  Population Hoechst High Intensity Objects (%): 4%
  Population Mitochondria Different-Phenotype (%): 5%
  Population Mitotic Cells (%): 89%
  Population Normal (%): 95%
  Population Pyknosed Nuclei (%): 3%
  Population Tubulin-Different-Phenotype (%): 42%
  Total Cell Count: 1875
[7]
  Population Apoptotic (%): 26%
  Population Healthy Nuclei (%): 77%
  Population Hoechst High Intensity Objects (%): 11%
  Population Mitochondria Different-Phenotype (%): 4%
  Population Mitotic Cells (%): 73%
  Population Normal (%): 88%
  Population Pyknosed Nuclei (%): 8%
  Population Tubulin-Different-Phenotype (%): 8%
  Total Cell Count: 699
[8]
  Population Apoptotic (%): 6%
  Population Fragmented Nuclei (%): 23%
  Population Healthy Nuclei (%): 74%
  Population Hoechst High Intensity Objects (%): 3%
  Population Mitochondria Different-Phenotype (%): 1%
  Population Mitotic Cells (%): 93%
  Population Normal (%): 96%
  Population Pyknosed Nuclei (%): 2%
  Population Tubulin-Different-Phenotype (%): 6%
  Total Cell Count: 3086

## CC[C@@H]1C(=O)N(C)c2cnc(Nc3ccc(C(=O)NC4CCN(C)CC4)cc3OC)nc2N1C1CCCC1 [BI-2536]
[1]
  Population Apoptotic (%): 15%
  Population Fragmented Nuclei (%): 15%
  Population Healthy Nuclei (%): 61%
  Population Hoechst High Intensity Objects (%): 12%
  Population Membrane Permeable-Phenotype (%): 12%
  Population Mitochondria Different-Phenotype (%): 10%
  Population Mitotic Cells (%): 84%
  Population Normal (%): 87%
  Population Pyknosed Nuclei (%): 22%
  Population Tubulin-Different-Phenotype (%): 14%
  Total Cell Count: 578
[2]
  Population Apoptotic (%): 12%
  Population Fragmented Nuclei (%): 3%
  Population Healthy Nuclei (%): 82%
  Population Hoechst High Intensity Objects (%): 2%
  Population Membrane Permeable-Phenotype (%): 7%
  Population Mitochondria Different-Phenotype (%): 28%
  Population Mitotic Cells (%): 87%
  Population Normal (%): 97%
  Population Pyknosed Nuclei (%): 13%
  Population Tubulin-Different-Phenotype (%): 41%
  Total Cell Count: 1166
[3]
  Population Apoptotic (%): 32%
  Population Fragmented Nuclei (%): 17%
  Population Healthy Nuclei (%): 59%
  Population Hoechst High Intensity Objects (%): 11%
  Population Membrane Permeable-Phenotype (%): 17%
  Population Mitochondria Different-Phenotype (%): 40%
  Population Mitotic Cells (%): 67%
  Population Normal (%): 88%
  Population Pyknosed Nuclei (%): 23%
  Population Tubulin-Different-Phenotype (%): 90%
  Total Cell Count: 497
[4]
  Population Apoptotic (%): 12%
  Population Fragmented Nuclei (%): 4%
  Population Healthy Nuclei (%): 81%
  Population Hoechst High Intensity Objects (%): 3%
  Population Membrane Permeable-Phenotype (%): 24%
  Population Mitochondria Different-Phenotype (%): 43%
  Population Mitotic Cells (%): 87%
  Population Normal (%): 96%
  Population Pyknosed Nuclei (%): 13%
  Population Tubulin-Different-Phenotype (%): 98%
  Total Cell Count: 911
[5]
  Population Apoptotic (%): 14%
  Population Fragmented Nuclei (%): 14%
  Population Healthy Nuclei (%): 62%
  Population Hoechst High Intensity Objects (%): 12%
  Population Membrane Permeable-Phenotype (%): 5%
  Population Mitochondria Different-Phenotype (%): 12%
  Population Mitotic Cells (%): 85%
  Population Normal (%): 87%
  Population Pyknosed Nuclei (%): 23%
  Population Tubulin-Different-Phenotype (%): 19%
  Total Cell Count: 553
[6]
  Population Apoptotic (%): 6%
  Population Fragmented Nuclei (%): 2%
  Population Healthy Nuclei (%): 66%
  Population Hoechst High Intensity Objects (%): 4%
  Population Membrane Permeable-Phenotype (%): 2%
  Population Mitochondria Different-Phenotype (%): 22%
  Population Mitotic Cells (%): 93%
  Population Normal (%): 95%
  Population Pyknosed Nuclei (%): 31%
  Population Tubulin-Different-Phenotype (%): 48%
  Total Cell Count: 1114
[7]
  Population Apoptotic (%): 39%
  Population Fragmented Nuclei (%): 17%
  Population Healthy Nuclei (%): 57%
  Population Hoechst High Intensity Objects (%): 12%
  Population Membrane Permeable-Phenotype (%): 7%
  Population Mitochondria Different-Phenotype (%): 80%
  Population Mitotic Cells (%): 60%
  Population Normal (%): 87%
  Population Pyknosed Nuclei (%): 25%
  Population Tubulin-Different-Phenotype (%): 93%
  Total Cell Count: 510
[8]
  Population Apoptotic (%): 11%
  Population Fragmented Nuclei (%): 11%
  Population Healthy Nuclei (%): 62%
  Population Hoechst High Intensity Objects (%): 3%
  Population Membrane Permeable-Phenotype (%): 8%
  Population Mitochondria Different-Phenotype (%): 59%
  Population Mitotic Cells (%): 88%
  Population Normal (%): 96%
  Population Pyknosed Nuclei (%): 26%
  Population Tubulin-Different-Phenotype (%): 97%
  Total Cell Count: 1005
